# Test results as given in ChEMBL document CHEMBL2424590, “4-[18F]Fluoro-m-hydroxyphenethylguanidine: a radiopharmaceutical for quantifying regional cardiac sympathetic nerve density with positron emission tomography” (J Med Chem, 2013).
# Experiments:
# Blood [1] = assay: Biodistribution in Sprague-Dawley rat blood at 20 to 120 uCi, iv after 120 mins by gamma counting analysis; assay type: ADME, organism-based; details: in vivo, 2 h
# Method in brief: (§1)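 Sprague-Dawley rats (280–330 g), 2 male and 2 female per time point (5, 30, 60, 120 min), under light isoflurane, received a tail-vein bolus of 20–120 μCi tracer in 0.05–0.10 mL isotonic 60 mM sodium phosphate, pH 5.4. Tissues were weighed and gamma-counted. Decay-corrected dpm/g was normalized to injected dpm per kg body weight (%ID·kg/g).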
# Rattus norvegicus [2] = assay: Biodistribution in Sprague-Dawley rat stomach at 20 to 120 uCi, iv after 120 mins by gamma counting analysis; assay type: ADME, organism-based; details: in vivo, 2 h
# Method in brief: (§2)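 Male and female rats (2 per sex per time point, 280–330 g) under light isoflurane given tail-vein bolus of 20–120 μCi tracer in 0.05–0.10 mL isotonic 60 mM sodium phosphate, pH 5.4. Tissues sampled at 5, 30, 60 or 120 min, weighed and gamma-counted. Decay-corrected dpm per gram normalised to injected dpm and body weight, given as %ID·kg/g.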
# Adrenal [3] = assay: Biodistribution in Sprague-Dawley rat adrenal at 20 to 120 uCi, iv after 120 mins by gamma counting analysis; assay type: ADME, organism-based, Adrenal tissue; details: in vivo, 2 h; method in brief: as §1
# Pancreas = assay: Biodistribution in Sprague-Dawley rat pancreas at 20 to 120 uCi, iv after 120 mins by gamma counting analysis; assay type: ADME, organism-based; details: in vivo, 2 h; method in brief: as §1
# Muscle tissue [4] = assay: Biodistribution in Sprague-Dawley rat muscle at 20 to 120 uCi, iv after 60 mins by gamma counting analysis; assay type: ADME, organism-based; details: in vivo, 1 h; method in brief: as §1
# Ovary [5] = assay: Biodistribution in Sprague-Dawley rat ovary at 20 to 120 uCi, iv after 60 mins by gamma counting analysis; assay type: ADME, organism-based, Female gonad; details: in vivo, 1 h
# Method in brief: (§3)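 Sprague-Dawley rats (280–330 g) under light isoflurane received a tail-vein bolus of 20–120 μCi tracer in 0.05–0.10 mL isotonic 60 mM sodium phosphate, pH 5.4. Sampling was at 5, 30, 60 or 120 min. […] were weighed and gamma-counted. Decay-corrected dpm/g was normalized to injected dpm per kg body weight (%ID·kg/g).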
# Rattus norvegicus [6] = assay: Biodistribution in Sprague-Dawley rat stomach at 20 to 120 uCi, iv after 60 mins by gamma counting analysis; assay type: ADME, organism-based; details: in vivo, 1 h; method in brief: as §2
# Rattus norvegicus [7] = assay: Biodistribution in Sprague-Dawley rat eyeballs at 20 to 120 uCi, iv after 60 mins by gamma counting analysis; assay type: ADME, organism-based, Eyeball of camera-type eye; details: in vivo, 1 h; method in brief: as §1
# Brain = assay: Biodistribution in Sprague-Dawley rat brain at 20 to 120 uCi, iv after 60 mins by gamma counting analysis; assay type: ADME, organism-based; details: in vivo, 1 h; method in brief: as §1
# Blood [8] = assay: Biodistribution in Sprague-Dawley rat blood at 20 to 120 uCi, iv after 30 mins by gamma counting analysis; assay type: ADME, organism-based; details: in vivo, 0.5 h; method in brief: as §1
# Muscle tissue [9] = assay: Biodistribution in Sprague-Dawley rat muscle at 20 to 120 uCi, iv after 30 mins by gamma counting analysis; assay type: ADME, organism-based; details: in vivo, 0.5 h; method in brief: as §1
# Testes = assay: Biodistribution in Sprague-Dawley rat testes at 20 to 120 uCi, iv after 30 mins by gamma counting analysis; assay type: ADME, organism-based, Testis; details: in vivo, 0.5 h; method in brief: as §2
# Rattus norvegicus [10] = assay: Biodistribution in Sprague-Dawley rat uterus at 20 to 120 uCi, iv after 30 mins by gamma counting analysis; assay type: ADME, organism-based; details: in vivo, 0.5 h; method in brief: as §2
# Ovary [11] = assay: Biodistribution in Sprague-Dawley rat ovary at 20 to 120 uCi, iv after 30 mins by gamma counting analysis; assay type: ADME, organism-based, Female gonad; details: in vivo, 0.5 h; method in brief: as §3
# Rattus norvegicus [12] = assay: Biodistribution in Sprague-Dawley rat eyeballs at 20 to 120 uCi, iv after 30 mins by gamma counting analysis; assay type: ADME, organism-based, Eyeball of camera-type eye; details: in vivo, 0.5 h; method in brief: as §1
# Blood [13] = assay: Biodistribution in Sprague-Dawley rat blood at 20 to 120 uCi, iv after 5 mins by gamma counting analysis; assay type: ADME, organism-based; details: in vivo; method in brief: as §1
# Muscle tissue [14] = assay: Biodistribution in Sprague-Dawley rat muscle at 20 to 120 uCi, iv after 5 mins by gamma counting analysis; assay type: ADME, organism-based; details: in vivo; method in brief: as §1
# Ovary [15] = assay: Biodistribution in Sprague-Dawley rat ovary at 20 to 120 uCi, iv after 5 mins by gamma counting analysis; assay type: ADME, organism-based, Female gonad; details: in vivo; method in brief: as §3
# Rattus norvegicus [16] = assay: Biodistribution in Sprague-Dawley rat stomach at 20 to 120 uCi, iv after 5 mins by gamma counting analysis; assay type: ADME, organism-based; details: in vivo; method in brief: as §2
# Adrenal [17] = assay: Biodistribution in Sprague-Dawley rat adrenal at 20 to 120 uCi, iv after 5 mins by gamma counting analysis; assay type: ADME, organism-based, Adrenal tissue; details: in vivo; method in brief: as §1
# Lung = assay: Biodistribution in Sprague-Dawley rat lung at 20 to 120 uCi, iv after 5 mins by gamma counting analysis; assay type: ADME, organism-based; details: in vivo; method in brief: as §1
# Heart = assay: Biodistribution in Sprague-Dawley rat heart at 20 to 120 uCi, iv after 5 mins by gamma counting analysis; assay type: ADME, organism-based; details: in vivo; method in brief: as §1
# [18] = Drug uptake in rhesus macaque monkey adrenal glands 5 to 6 mCi, iv after 90 mins by PET analysis in presence of desipramine; assay type: ADME, organism-based, Macaca mulatta, Adrenal gland; details: in vivo, 1.5 h
# [19] = Drug uptake in rhesus macaque monkey adrenal glands 5 to 6 mCi, iv after 90 mins by PET analysis; assay type: ADME, organism-based, Macaca mulatta, Adrenal gland; details: in vivo, 1.5 h
# Nucleic Acid [20] = assay: Ratio of drug level in plasma to whole blood in rhesus macaque monkey at 5 to 6 mCi, iv by RP-HPLC analysis; assay type: ADME, organism-based, Macaca mulatta; details: in vivo
# Method in brief: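 Venous monkey blood samples taken during PET were centrifuged 1 min at 12000 × g to separate plasma from RBCs. 0.1 mL aliquots of whole blood and plasma were gamma-counted, and decay-corrected counts gave Cp/Cwb for each sample. A pre-scan sample spiked with 0.1 mCi tracer was incubated 60–70 min at 37 °C and processed the same way.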
# Plasma = assay: Metabolic stability in rhesus macaque monkey plasma assessed as retention time at 5 to 6 mCi, iv by RP-HPLC analysis; assay type: ADME, organism-based, Macaca mulatta; details: in vivo
# Method in brief: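 Six venous samples (1.5–2.0 mL; typically 1, 2, 4, 10, 30, 60 min) drawn during the monkey PET scan into heparin and centrifuged 1 min at 12000 × g. Plasma deproteinised with HClO₄ (final 0.4 N), spun, neutralised with KOH to pH 7.0–7.5 and filtered twice (0.22 μm). Analysed by reverse-phase HPLC (10% EtOH in 60 mM NaH₂PO₄, pH 5.4, 1.0 mL/min) with NaI(Tl) radiodetection. Decay-corrected intact fraction per sample; T1/2 is the time at which 50% of plasma activity is metabolite.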
# Nucleic Acid [21] = assay: Ratio of drug level in heart to liver in rhesus macaque monkey at 5 to 6 mCi, iv after 90 mins by PET analysis; assay type: ADME, organism-based, Macaca mulatta; details: in vivo, 1.5 h
# [22] = Drug uptake in rhesus macaque monkey liver at 5 to 6 mCi, iv after 90 mins by PET analysis; assay type: ADME, organism-based, Macaca mulatta; details: in vivo, 1.5 h
# [23] = Drug uptake in rhesus macaque monkey lung at 5 to 6 mCi, iv after 90 mins by PET analysis; assay type: ADME, organism-based, Macaca mulatta; details: in vivo, 1.5 h
# [24] = Half life in Sprague-Dawley rat heart sympathetic neurons at 2 uCi/mL administered as infusion by gamma counting analysis; assay type: ADME, tissue-based; details: sympathetic neuron
# Method in brief: (§4)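 Isolated working rat hearts perfused with 54 μM corticosterone in all perfusates to block uptake-2. Tracer infused at <10 nM total mass for 10 min to measure neuronal uptake rate (mL/min/g wet), then switched to normal perfusate to follow clearance over 2 h.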
# [25] = Drug uptake in Sprague-Dawley rat heart sympathetic neurons measured per gram wet mass of heart at 2 uCi/mL administered as infusion for 10 mins measured after 120 mins by gamma counting analysis; assay type: ADME, tissue-based; details: sympathetic neuron, 2 h; method in brief: as §4
# [26] = Half life in rat urinary bladder at 0.5 mCi by PET analysis; details: in vivo
# [27] = Drug excretion in rat urinary bladder at 0.5 mCi by PET analysis; details: in vivo
structure (smiles),measurement,setting,value
N=C(N)NCCc1ccc([18F])c(O)c1,Drug uptake,Blood [1],0.009 % ID/g
same,Drug uptake,Rattus norvegicus [2],0.089 %IDKg/g
same,Drug uptake,Adrenal [3],0.133 %IDKg/g
same,Drug uptake,Pancreas,0.121 %IDKg/g
same,Drug uptake,Muscle tissue [4],0.016 % ID/g
same,Drug uptake,Ovary [5],0.142 %IDKg/g
same,Drug uptake,Rattus norvegicus [6],0.115 %IDKg/g
same,Drug uptake,Rattus norvegicus [7],0.041 %IDKg/g
same,Drug uptake,Brain,0.002 %IDKg/g
same,Drug uptake,Blood [8],0.022 %ID·kg/g
same,Drug uptake,Muscle tissue [9],0.025 %ID·kg/g
same,Drug uptake,Testes,0.01 %IDKg/g
same,Drug uptake,Rattus norvegicus [10],0.155 %IDKg/g
same,Drug uptake,Ovary [11],0.171 %IDKg/g
same,Drug uptake,Rattus norvegicus [12],0.04 %IDKg/g
same,Drug uptake,Blood [13],0.062 %ID·kg/g
same,Drug uptake,Muscle tissue [14],0.019 % ID/g
same,Drug uptake,Ovary [15],0.194 %IDKg/g
same,Drug uptake,Rattus norvegicus [16],0.116 %IDKg/g
same,Drug uptake,Adrenal [17],0.203 %IDKg/g
same,Drug uptake,Lung,0.267 %IDKg/g
same,Drug uptake,Heart,0.746 %IDKg/g
same,Drug uptake,[18],Not Active
same,Drug uptake,[19],Active
same,Ratio,Nucleic Acid [20],1.25
same,Retention_time,Plasma,11.4 min
same,Ratio,Nucleic Acid [21],2.5
same,Drug uptake,[22],Not Active
same,Drug uptake,[23],Not Active
same,t1/2,[24],> 24 h
same,Kup,[25],0.77 mL/min
same,t1/2,[26],0.2 h
same,Drug excretion,[27],19.9 %ID
